According to ChEMBL document CHEMBL4414577, “Discovery of Pyrrolo[2,3-b]pyridine (1,7-Dideazapurine) Nucleoside Analogues as Anti-Trypanosoma cruzi Agents” (J Med Chem, 2019):
The source made the active and inactive calls. The calls are words filed in the database; no cut-off is given here.

Key:
Trypanosoma cruzi [1] = experiment: Antitrypanosomal activity against Trypanosoma cruzi Tulahuen CL2 amastigotes infected in human MRC5 SV2 cells incubated for 7 days by chlorophenol red beta-D-galactopyranoside substrate based spectrophotometric assay; format: functional, organism-based; conditions: Tulahuen CL2, MRC-5 SV2, 168 h
In short: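 Intracellular amastigotes of β-galactosidase-expressing Tulahuen strain grown in MRC-5 fibroblast host cells. EC50 in μM given as mean and SEM of two or three independent experiments; some values come from a single determination.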

[2] = Cytotoxicity against human MRC5 SV2 cells assessed as reduction in cell viability incubated for 3 days by resazurin dye based assay; conditions: MRC-5 SV2, 72 h
[3] = Selectivity index, ratio for EC50 for human MRC5 SV2 cells to EC50 for Trypanosoma cruzi Tulahuen CL2 amastigotes infected in human MRC5 SV2 cells; format: toxicity, cell-based; conditions: read-out: Ratio EC50
Trypanosoma cruzi [4] = experiment: Antitrypanosomal activity against Trypanosoma cruzi Y amastigotes infected in Swiss mouse primary cardiac cells incubated for 168 hrs with media replenishment for every 48 hrs followed by compound washout and measured after 168 hrs by light microscopic method; format: functional, organism-based
In short: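 Cardiac cells plated 24 h, then infected 24 h at 37 °C with Y-strain bloodstream trypomastigotes (parasite:host 10:1) and washed. Serial dilutions (up to 5 µM) for 168 h at 37 °C, drug medium renewed every 48 h. PBS rinse, 168 h drug-free. Giemsa-stained; infected cells and parasites per cell scored in 200 cells. EC50 from infection-index inhibition; two experiments, duplicate.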

Trypanosoma cruzi [5] = experiment: In vivo antitrypanosomal activity against Trypanosoma cruzi Y trypomastigotes infected in Swiss mouse assessed as reduction in parasitemia at 100 mg/kg, po administered once daily for 5 days with 2 days interval for 3 cycles in presence of cyclophosphamide by light microscopy; format: functional, organism-based
[6] = Toxicity in Swiss Webster mouse infected with Trypanosoma cruzi Y trypomastigotes assessed as body weight loss at 100 mg/kg, po administered once daily via gavage for 5 days starting from 5 days post-infection and measured daily up to 40 days post-infection; format: organism-based; conditions: in vivo
In short: (§1)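 Male Swiss Webster mice were infected i.p. with 10⁴ Y-strain trypomastigotes and treated by oral gavage for 5 days from 5 dpi. Regimens were 25 mg/kg b.i.d. (10% EtOH/citrate vehicle) or benznidazole 100 mg/kg s.i.d. Body weight and visual clinical signs were monitored, with daily mortality checks up to 40 dpi. There were six mice per group.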

Trypanosoma cruzi [7] = experiment: In vivo antitrypanosomal activity against Trypanosoma cruzi Y trypomastigotes infected in Swiss mouse assessed as mouse survival at 100 mg/kg, po administered once daily for 5 days with 2 days interval for 3 cycles and measured […]; format: functional, organism-based
In short: (§2)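 Male Swiss Webster mice infected i.p. with 10⁴ Y-strain bloodstream trypomastigotes; six per group. Oral gavage from 5 dpi for 15 days (three 5-day rounds, 2 days off): test compound 25 mg/kg b.i.d., benznidazole 100 mg/kg s.i.d. Parasites counted in 5 μL tail blood to 30 dpi; mortality followed to 53 dpi.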

Trypanosoma cruzi [8] = experiment: In vivo antitrypanosomal activity against Trypanosoma cruzi Y trypomastigotes infected in Swiss mouse assessed as reduction in parasitemia at 100 mg/kg, po administered once daily via gavage for 5 days starting from 5 days post-infection and measured up to 30 days post-infection by light microscopic method relative to control; format: functional; design: scale not given: the % may be the effect or the level left
In short: (§3)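 Male Swiss Webster mice (18-20 g, 4-5 weeks) infected i.p. with 10⁴ Y-strain bloodstream trypomastigotes; six per group. Oral gavage from 5 dpi for 5 consecutive days: test compound at 25 mg/kg b.i.d. (2.0 mg/mL in 10% EtOH, 0.1 M citrate pH 3.02), benznidazole at 100 mg/kg s.i.d. Parasites counted in 5 μL tail blood to 30 dpi; mortality followed daily to 40 dpi.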

Trypanosoma cruzi [9] = experiment: In vivo antitrypanosomal activity against Trypanosoma cruzi Y trypomastigotes infected in Swiss mouse assessed as reduction in parasitemia at 100 mg/kg, po administered once daily via gavage for 5 days starting from 5 days post-infection in presence of cyclophosphamide by light microscopic method; format: functional, organism-based
Trypanosoma cruzi [10] = experiment: In vivo antitrypanosomal activity against Trypanosoma cruzi Y trypomastigotes infected in Swiss mouse assessed as reduction in parasitemia at 100 mg/kg, po administered once daily for 5 days with 2 days interval for 3 cycles and measured up to 30 days post-infection by light microscopy relative to control; format: functional, organism-based; in short: as §2
[11] = Cytotoxicity against Swiss mouse primary cardiac cells assessed as reduction in cell viability incubated for 24 hrs by PrestoBlue dye based colorimetry
Trypanosoma cruzi [12] = experiment: In vivo antitrypanosomal activity against Trypanosoma cruzi Y trypomastigotes infected in Swiss mouse assessed as reduction in parasitemia at 100 mg/kg, po administered once daily for 5 days with 2 days interval for 3 cycles and measured 9 days post-infection by light microscopy; format: functional, organism-based; in short: as §2
Trypanosoma cruzi [13] = experiment: In vivo antitrypanosomal activity against Trypanosoma cruzi Y trypomastigotes infected in Swiss mouse assessed as reduction in parasitemia at 100 mg/kg, po administered once daily via gavage for 5 days starting from 5 days post-infection and measured 8 days post-infection by light microscopic method relative to control; format: functional; design: scale not given: the % may be the effect or the level left; in short: as §3
Trypanosoma cruzi [14] = experiment: In vivo antitrypanosomal activity against Trypanosoma cruzi Y trypomastigotes infected in Swiss mouse assessed as mouse survival at 100 mg/kg, po administered once daily via gavage for 5 days starting from 5 days post-infection and measured daily up to 40 days post-infection; format: functional, organism-based; in short: as §3
[15] = Toxicity in Swiss Webster mouse infected with Trypanosoma cruzi Y trypomastigotes assessed as body weight loss at 100 mg/kg, po administered once daily for 5 days with 2 days interval for 3 cycles; format: organism-based; conditions: in vivo
In short: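 Y-strain-infected male Swiss Webster mice were dosed orally for 15 days (three rounds of 5 days, 2 drug-free days between) starting at 5 dpi. Regimens were 25 mg/kg b.i.d. or benznidazole 100 mg/kg s.i.d. Weight loss was recorded as a sign of toxicity, with mortality checked daily up to 53 dpi. There were six mice per group.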

L929 = experiment: Cytotoxicity against mouse L929 cells assessed as reduction in cell viability; format: cell-based
Trypanosoma cruzi [16] = experiment: Antitrypanosomal activity against bloodstream form of Trypanosoma cruzi Y trypomastigotes measured after 24 hrs by Neubauer chamber-based light microscopic analysis; format: functional, organism-based
[17] = Toxicity in Swiss Webster mouse infected with Trypanosoma cruzi Y trypomastigotes assessed as appearance of clinical symptoms at 100 mg/kg, po administered once daily via gavage for 5 days starting from 5 days post-infection and measured daily up to 40 days post-infection; format: organism-based; conditions: in vivo; in short: as §1

Row | Compound | EC50 (Trypanosoma cruzi [1]) | EC50 [2] | selectivity ratio [3] | other results
1 | N#Cc1cn([C@@H]2O[C@H](CO)[C@@H](O)[C@H]2O)c2nccc(N)c12 | 4 µM | 18.5 µM | 4.6 | 
2 | O=C(Cn1ccnc1[N+](=O)[O-])NCc1ccccc1 [BENZNIDAZOLE] | 2.36 µM |  |  | EC50 (Trypanosoma cruzi [4]): 2700 nM; Activity (Trypanosoma cruzi [5]): inactive; Activity [6]: Non-Toxic; Activity (Trypanosoma cruzi [7]): inactive; Activity (Trypanosoma cruzi [8]): 100%; Activity (Trypanosoma cruzi [9]): inactive; Activity (Trypanosoma cruzi [10]): Active; EC50 [11]: > 400 µM; Activity (Trypanosoma cruzi [12]): Active; Activity (Trypanosoma cruzi [13]): 100%; Activity (Trypanosoma cruzi [14]): Active; Activity [15]: Non-Toxic; EC50 (L929): > 200 µM; EC50 (Trypanosoma cruzi [16]): 5.7 µM; Activity [17]: Non-Toxic
3 | Nc1ccnc2c1c(C1=CCCCC1)cn2[C@@H]1O[C@H](CO)[C@@H](O)[C@H]1O | > 64 µM | > 64 µM |  | 
4 | C#Cc1cn([C@@H]2O[C@H](CO)[C@@H](O)[C@H]2O)c2nccc(N)c12 | 0.08 µM | 59 µM | 730 | EC50 (L929): > 200 µM; EC50 (Trypanosoma cruzi [16]): 40.5 µM
5 | Nc1ccnc2c1c(Cl)cn2[C@@H]1O[C@H](CO)[C@@H](O)[C@H]1O | 0.19 µM | > 64 µM | > 337 | EC50 [11]: > 400 µM; EC50 (L929): > 200 µM; EC50 (Trypanosoma cruzi [16]): > 50 µM
6 | Cc1cn([C@@H]2O[C@H](CO)[C@@H](O)[C@H]2O)c2nccc(N)c12 | 1.14 µM | 51.6 µM | 45 | EC50 (L929): > 200 µM; EC50 (Trypanosoma cruzi [16]): > 50 µM
7 | Nc1ccnc2c1c(I)cn2[C@@H]1O[C@H](CO)C[C@H]1O | > 64 µM | > 64 µM |  | 
8 | CCc1cn([C@@H]2O[C@H](CO)[C@@H](O)[C@H]2O)c2nccc(N)c12 | > 64 µM | > 64 µM |  | 
9 | Nc1ccnc2c1c(F)cn2[C@@H]1O[C@H](CO)[C@@H](O)[C@H]1O | 8.8 µM | > 64 µM | > 7.3 | 
10 | Nc1ccnc2c1c(/C=C/c1ccccc1)cn2[C@@H]1O[C@H](CO)[C@@H](O)[C@H]1O | > 64 µM | > 64 µM |  | 
11 | Nc1ccnc2c1c(I)cn2[C@H]1C[C@H](O)[C@@H](CO)O1 | > 64 µM | > 64 µM |  | 
12 | C[C@H]1O[C@@H](n2cc(I)c3c(N)ccnc32)[C@H](O)[C@@H]1O | > 64 µM | > 64 µM |  | 
13 | Nc1ccnc2c1c(Br)cn2[C@@H]1O[C@H](CO)[C@@H](O)[C@H]1O | 0.2 µM | > 64 µM | > 320 | 
14 | OC[C@H]1O[C@@H](n2cc(I)c3cccnc32)[C@H](O)[C@@H]1O | 1.75 µM | 52.9 µM | > 30 | EC50 (L929): > 200 µM; EC50 (Trypanosoma cruzi [16]): 36.3 µM
15 | Nc1ccnc2c1ccn2[C@@H]1O[C@H](CO)[C@@H](O)[C@H]1O | 2.27 µM | 17.9 µM | 7.9 | 
16 | Nc1ccnc2c1c(-c1ccccc1)cn2[C@@H]1O[C@H](CO)[C@@H](O)[C@H]1O | > 64 µM | > 64 µM |  | 
17 | Nc1ccnc2c1c([N+](=O)[O-])cn2[C@@H]1O[C@H](CO)[C@@H](O)[C@H]1O | 47.7 µM | > 64 µM | > 1.3 | 
18 | Nc1ccnc2c1c(C1CCCCC1)cn2[C@@H]1O[C@H](CO)[C@@H](O)[C@H]1O | > 64 µM | > 64 µM |  | 
19 | Nc1ccnc2c1c(-c1ccc(Cl)cc1)cn2[C@@H]1O[C@H](CO)[C@@H](O)[C@H]1O | > 64 µM | > 64 µM |  | 
20 | Nc1ccnc2c1c(C(F)(F)F)cn2[C@@H]1O[C@H](CO)[C@@H](O)[C@H]1O | 1.56 µM | 0.73 µM | 0.47 | 
21 | Cc1ccnc2c1c(I)cn2[C@@H]1O[C@H](CO)[C@@H](O)[C@H]1O | 7.98 µM | 2.29 µM | 0.29 | 
22 | C=Cc1cn([C@@H]2O[C@H](CO)[C@@H](O)[C@H]2O)c2nccc(N)c12 | 0.81 µM | > 64 µM | > 79 | EC50 (L929): > 200 µM; EC50 (Trypanosoma cruzi [16]): > 50 µM
23 | Nc1ccnc2[nH]cc(I)c12 | > 64 µM | > 64 µM |  | 
24 | Nc1ncnc2c1c(I)cn2[C@@H]1O[C@H](CO)[C@@H](O)[C@H]1O [IODOTUBERCIDIN] | 0.8 µM | 5.35 µM | 6.7 | 
25 | OC[C@H]1O[C@@H](n2cc(I)c3c(Cl)ccnc32)[C@H](O)[C@@H]1O | 2.14 µM | 2.18 µM | 1 | 
26 | Nc1ccnc2c1c(-c1ccccn1)cn2[C@@H]1O[C@H](CO)[C@@H](O)[C@H]1O | > 64 µM | > 64 µM |  | 
27 | Nc1ccnc2c1c(-c1cccs1)cn2[C@@H]1O[C@H](CO)[C@@H](O)[C@H]1O | 36.9 µM | > 64 µM | > 1.7 | 
28 | Nc1ccnc2c1c(C#Cc1ccccc1)cn2[C@@H]1O[C@H](CO)[C@@H](O)[C@H]1O | > 64 µM | > 64 µM |  | 
